Source: publication PMC11696753 (ACS Omega, 2024)
Residue numbers refer to the chain shown, from its start.

Legend:
[1] = tested on: SW480 cell line; experiment: MTT antiproliferative assay, SW480 cell line; format: cell-based, human; conditions: for inhibition of SW480 cells compared with the CVB-D group: 10 μM, CVB-D 12 μM
Summary of the method: (§1)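 MTT assay. Cells were grown in DMEM with 10% FBS and 1% penicillin/streptomycin at 37 °C, 5% CO2, then seeded at 5 × 10^3 to 6 × 10^3 cells/mL in 96-well plates. Screening was at 10 μM, with CVB-D (12 μM) as positive control and curcumin as comparator. The dose range was 0–8 μM in 1 μM steps. Solvent-only wells served as controls. Read-out was absorbance of DMSO-dissolved formazan. Data are mean ± SD, n ≥ 3.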

[2] = tested on: CT26 cell line; experiment: MTT antiproliferative assay, CT26 cell line; format: cell-based, mouse
Summary of the method: as §1

[3] = tested on: RKO cell line; experiment: MTT antiproliferative assay, RKO cell line; format: cell-based, human; conditions: NCM460 vs RKO
Summary of the method: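 Selectivity index is the IC50 in normal colon epithelial NCM460 cells divided by the IC50 in the colorectal cancer line. Both IC50s come from MTT viability assays: solvent-treated controls, formazan dissolved in DMSO, absorbance read-out, at least three independent replicates.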

[4] = tested on: NCM460 cell line; experiment: MTT cytotoxicity, normal colon epithelial cell line NCM460; format: cell-based, human
Summary of the method: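 MTT viability in NCM460 normal human colon epithelial cells. Test compound and curcumin were each tested at 0, 5, 10, 20, 40 and 80 μM, diluted in medium from a 10 mmol/L DMSO stock, against a solvent control. Formazan was dissolved in DMSO and absorbance read. Toxicity was graded by USP classification. Data are mean ± SD, at least three independent replicates.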

[5] = tested on: THP-1 cell line; experiment: MTT cytotoxicity, THP-1 cell line; format: cell-based, human; conditions: 0 to 8 μM, all concentrations
Summary of the method: (§2)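 Viability of THP-1 (human monocytic) and RAW264.7 (mouse macrophage) cells was measured by MTT. Cells were grown in DMEM with 10% FBS at 37 °C, 5% CO2, then seeded at 5 × 10^3 to 6 × 10^3 cells/mL. Test compound was given at 0–8 μM alongside an equal-volume solvent control. Read-out was absorbance after DMSO solubilisation of formazan. Data are mean ± SD from at least three independent experiments.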

[6] = tested on: RAW264.7 cell line; experiment: MTT cytotoxicity, RAW264.7 cell line; format: cell-based, mouse; conditions: 0 to 8 μM, all concentrations
Summary of the method: as §2

[7] = tested on: Cyclin-D1; experiment: Western blot, Cyclin-D1 expression in SW480 cells; format: cell-based, human; conditions: SW480, 8 μM
Summary of the method: (§3)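 Western blot. SW480 or CT26 cells were seeded at 3 × 10^5 to 5 × 10^5/mL, allowed to adhere, then exposed to 0 (control) or 8 μM test compound for 24 h. Lysate protein was quantified by BCA and equalised, boiled, separated by SDS-PAGE, transferred to PVDF and detected with peroxidase labeling. Data are mean ± SD, at least three independent replicates, analysed by one-way ANOVA or t test.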

[8] = tested on: Cyclin-D1; experiment: Western blot, Cyclin-D1 expression in CT26 cells; format: cell-based, mouse; conditions: CT26, 8 μM
Summary of the method: as §3

[9] = tested on: p27; experiment: Western blot, p27 expression in SW480 cells; format: cell-based, human; conditions: SW480, 8 μM vs control
Summary of the method: as §3

[10] = tested on: p27; experiment: Western blot, p27 expression in CT26 cells; format: cell-based, mouse; conditions: CT26, 8 μM vs control
Summary of the method: as §3

[11] = tested on: PINK1; experiment: Western blot, PINK1 expression in SW480 cells; format: cell-based, human; conditions: SW480, 8 μM vs control
Summary of the method: as §3

[12] = tested on: PINK1; experiment: Western blot, PINK1 expression in CT26 cells; format: cell-based, mouse; conditions: CT26, 8 μM vs control
Summary of the method: as §3

[13] = tested on: Parkin; experiment: Western blot, Parkin expression in SW480 cells; format: cell-based, human; conditions: SW480, 8 μM vs control
Summary of the method: as §3

[14] = tested on: Parkin; experiment: Western blot, Parkin expression in CT26 cells; format: cell-based, mouse; conditions: CT26, 8 μM vs control
Summary of the method: as §3

[15] = biological target: T1, SHP-2 (Homo sapiens, UniProt Q06124); experiment: Western blot, SHP-2 expression in SW480 cells; format: cell-based; conditions: SW480, 8 μM
T1 sequence (Q06124 1-593): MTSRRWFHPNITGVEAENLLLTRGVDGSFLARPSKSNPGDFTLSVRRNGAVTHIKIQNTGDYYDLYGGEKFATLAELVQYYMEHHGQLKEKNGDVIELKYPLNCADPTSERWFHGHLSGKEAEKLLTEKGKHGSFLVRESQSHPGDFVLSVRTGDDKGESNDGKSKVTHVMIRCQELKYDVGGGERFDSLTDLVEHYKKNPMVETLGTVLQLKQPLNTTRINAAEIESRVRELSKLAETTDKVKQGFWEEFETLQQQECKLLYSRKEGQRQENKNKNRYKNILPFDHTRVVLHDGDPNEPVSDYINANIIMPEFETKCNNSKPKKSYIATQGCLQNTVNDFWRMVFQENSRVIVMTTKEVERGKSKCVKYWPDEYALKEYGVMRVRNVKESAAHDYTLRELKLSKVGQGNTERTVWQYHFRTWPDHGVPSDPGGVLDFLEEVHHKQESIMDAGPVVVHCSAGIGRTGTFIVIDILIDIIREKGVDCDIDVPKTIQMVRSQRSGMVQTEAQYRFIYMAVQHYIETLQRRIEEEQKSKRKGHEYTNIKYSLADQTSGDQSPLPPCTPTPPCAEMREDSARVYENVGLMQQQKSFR
Summary of the method: as §3

[16] = biological target: T2, SHP-2 (Mus musculus, UniProt P35235); experiment: Western blot, SHP-2 expression in CT26 cells; format: cell-based; conditions: CT26, 8 μM
T2 sequence (P35235 1-593): T1 sequence (Q06124 1-593) with M450V, A550V, K590R
Summary of the method: as §3

[17] = biological target: CDK1 (Homo sapiens, UniProt P06493); experiment: Western blot, CDK1 expression in SW480 cells; format: cell-based; conditions: SW480, 8 μM
Summary of the method: as §3

[18] = biological target: CDK1 (Mus musculus, UniProt P11440); experiment: Western blot, CDK1 expression in CT26 cells; format: cell-based; conditions: CT26, 8 μM
Summary of the method: as §3

[19] = tested on: PI3K; experiment: Western blot, PI3K expression in SW480 cells; format: cell-based, human; conditions: SW480, 8 μM
Summary of the method: as §3

[20] = tested on: PI3K; experiment: Western blot, PI3K expression in CT26 cells; format: cell-based, mouse; conditions: CT26, 8 μM
Summary of the method: as §3

[21] = tested on: Akt; experiment: Western blot, Akt expression in SW480 cells; format: cell-based, human; conditions: SW480, 8 μM
Summary of the method: as §3

[22] = tested on: Akt; experiment: Western blot, Akt expression in CT26 cells; format: cell-based, mouse; conditions: CT26, 8 μM
Summary of the method: as §3

[23] = biological target: T1, SHP-2; experiment: Western blot, SHP-2 in human TME; format: cell-based; conditions: SW480 cocultured with THP-1
Summary of the method: (§4)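 Western blot in tumour–macrophage cocultures: SW480 with THP-1 (human) and CT26 with RAW264.7 (mouse). Coculture drives the macrophages toward a cancer-promoting phenotype, after which test compound is applied. Protein was quantified by BCA, separated by SDS-PAGE, transferred to PVDF and detected with peroxidase labeling. Comparisons were against both the control and the untreated coculture. Data are mean ± SD, n ≥ 3.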

[24] = biological target: T2, SHP-2; experiment: Western blot, SHP-2 in mouse TME; format: cell-based; conditions: CT26 cocultured with RAW264.7
Summary of the method: as §4

[25] = tested on: cytokines (TGF-β, IL-10, and Arg-1); experiment: Western blot, cytokine expression in the TME; format: cell-based; conditions: vs coculture
Summary of the method: as §4

[26] = tested on: PI3K and Akt proteins; experiment: Western blot, PI3K-Akt pathway in TAMs; format: cell-based
Summary of the method: as §4

[27] = tested on: chemokine receptors, CC and CXC chemokine subfamilies; experiment: Chemokine mRNA levels in human and mouse TME; format: cell-based; conditions: human and mouse TME cocultures
Summary of the method: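 Human system: SW480 cells cocultured with THP-1 cells. Mouse system: CT26 cells cocultured with RAW264.7 cells. Coculture induces the macrophages to differentiate into cancer-promoting cells, which are then treated with test compound. Chemokine receptor and CC/CXC chemokine mRNA levels were measured and compared with the control group. Data are mean ± SD from at least three independent replicates.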

Sequence of CDK1 (Mus musculus, UniProt P11440) (P11440 whole entry): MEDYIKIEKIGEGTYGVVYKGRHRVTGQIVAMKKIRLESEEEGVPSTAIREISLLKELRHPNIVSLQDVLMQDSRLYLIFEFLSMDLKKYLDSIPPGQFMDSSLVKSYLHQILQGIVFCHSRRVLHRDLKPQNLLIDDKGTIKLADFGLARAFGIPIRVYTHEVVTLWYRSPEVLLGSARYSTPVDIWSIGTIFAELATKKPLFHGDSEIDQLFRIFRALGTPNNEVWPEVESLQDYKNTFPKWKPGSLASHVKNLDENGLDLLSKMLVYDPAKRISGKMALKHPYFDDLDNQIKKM
Sequence of CDK1 (Homo sapiens, UniProt P06493) (P06493 whole entry): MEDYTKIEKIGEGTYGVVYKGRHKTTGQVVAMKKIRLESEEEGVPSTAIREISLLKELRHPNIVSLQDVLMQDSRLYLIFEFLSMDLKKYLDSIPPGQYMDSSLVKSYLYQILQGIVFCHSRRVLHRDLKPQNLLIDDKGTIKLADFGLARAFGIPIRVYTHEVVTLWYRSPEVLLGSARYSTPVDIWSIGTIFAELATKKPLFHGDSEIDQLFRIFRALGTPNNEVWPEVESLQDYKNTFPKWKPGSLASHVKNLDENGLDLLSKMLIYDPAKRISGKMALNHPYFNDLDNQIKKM

COc1cc(/C=C/C(=O)/C(=C\C2=CC=C[CH]2[Fe][CH]2C=CC=C2)C(=O)/C=C/c2ccc(OC)c(OC)c2)ccc1O (stereo not shown) [Compound 3b, Cyclopenta-2,4-dien-1-yl(2-((1E,4E)-5(3,4-dimethoxyphenyl)-2-((E)-3-(4-hydroxy-3-methoxyphenyl)acryloyl)-3-oxopenta-1,4-dien-1-yl)cyclopenta-2,4-dien-1-yl)iron]
inhibition of SW480 cells compared with the CVB-D group [1]: markedly superior
proliferative capacity of CT26 cells compared to the control group ([2]; 10 μM): significant differences
proliferative capacity of CT26 cells compared to the CVB-D group ([2]; 10 μM, CVB-D 12 μM): no significant difference

COc1ccc(/C=C/C(=O)C(=CC2=CC=C[CH]2[Fe][CH]2C=CC=C2)C(=O)/C=C/c2ccc(OC)c(OC)c2)cc1OC (stereo not shown) [Compound 3f, Cyclopenta-2,4-dien-1-yl(2-((E)-5(3,4-dimethoxyphenyl)-2-((E)-3-(3,4-dimethoxyphenyl)acryloyl)-3-oxopenta-1,4-dien-1-yl)cyclopenta-2,4-dien-1-yl)iron]
selectivity index (SI), IC50 normal cells / IC50 RKO [3]: 162
inhibition of SW480 cells compared with the CVB-D group [1]: markedly superior
selectivity index (SI), IC50 normal cells / IC50 SW480 ([1]; NCM460 vs SW480): 250
concentration of strongest (optimal) inhibition ([1]; SW480, tested 0-8 μM): 8 µM
concentration at which significant inhibition begins ([1]; SW480, vs control): 4 µM
IC50 ([1]; read-out: IC50 against SW480 cells, SW480 cells, MTT): 3710 nM
proliferative capacity of CT26 cells compared to the control group ([2]; 10 μM): significant differences
optimal inhibitory concentration ([2]; CT26, tested 0-8 μM): 8 µM
concentration at which an inhibitory effect is demonstrated ([2]; CT26, vs control): 3 µM
selectivity index (SI), IC50 normal cells / IC50 CT26 ([2]; NCM460 vs CT26): 654
IC50 ([2]; read-out: IC50 against CT26 cells, CT26 cells, MTT): 1420 nM
USP toxicity classification to normal colon epithelial cells ([4]; NCM460): low toxic/nontoxic
viability of NCM460 cells ([4]; at all concentrations (0, 5, 10, 20, 40, 80 μM)): above 87%
cell viability of THP-1 cells [5]: ~100%
cell viability of RAW264.7 cells [6]: ~100%
Cyclin-D1 protein expression inhibition rate [7]: 19%
effect on Cyclin-D1 protein compared to SW480 [8]: stronger inhibitory effect
expression of p27 protein [9]: significantly increased
expression of p27 protein [10]: significantly increased
expression of PINK1 protein [11]: significantly up-regulated
expression of PINK1 protein [12]: significantly increased
expression of Parkin protein [13]: significantly up-regulated
expression of Parkin protein [14]: significantly increased
SHP-2 inhibition rate [15]: 76%
SHP-2 inhibition rate [16]: 24%
CDK1 inhibition rate [17]: 18%
CDK1 inhibition rate [18]: 20%
PI3K expression inhibition rate [19]: 46%
PI3K expression inhibition rate [20]: 15%
Akt expression inhibition rate [21]: 48%
Akt expression inhibition rate [22]: 50%
inhibition rate on SHP-2 target in human TME [23]: 65%
inhibition rate on SHP-2 target in mouse TME [24]: 32%
expression levels of cytokines (TGF-β, IL-10, Arg-1) in the TME [25]: significantly reduced
expression levels of PI3K and Akt proteins in both coculture systems [26]: reduced
effect on CCL and CXCL subfamilies (mRNA) [27]: able to inhibit
mRNA levels of CCR chemokine receptors [27]: significantly reduced
